High-throughput results from PubChem.
The entries come from a sample that favours hits as a whole.
Insulin prom act = activators of insulin promoter-driven GFP, primary screen, imaging, TRM-6 cells (human fetal islet line), eGFP reporter, cell count | 0.81% of 130,000 active | activation, % at 2 µM | plate-scaled: unstimulated 0, stimulated control 100;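 active means activation at 2 µM above a set limit, confirmed on inspection of the cell images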;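 further: share of cells whose green reporter signal exceeds an intensity cutoff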
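Material: TRM-6 insulin promoter–eGFP reporter cells. Buffer or medium: Low-glucose (5.5 mM) medium with tamoxifen. Probe or stimulus: tamoxifen at 0.75 µM added at seeding for reporter induction. Times: tamoxifen pre-incubation 15 h overnight, then compound exposure 48 h at 37 °C. Detection: high-content imaging of fixed cells with Hoechst nuclear stain.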
The depositor's hits bear a star.

SMILES | Insulin prom act
CCN(CC)S(=O)(=O)c1ccc2c3c(cccc13)C(=O)N2 | -71
OCCN(CCO)Cc1csc2ccccc12 | 3
COc1ccc(-c2cc(CNC(=O)CN(C)Cc3ccccc3)on2)cc1 | 10
CCNC(=S)Nc1cc(Cl)ccc1Oc1ccccc1 | 0
COc1ccc(C(=O)c2sc3nc(C)cc(-c4cccs4)c3c2N)cc1OC | 103
N#CC1=C(N)SC(N)=C(C#N)C1c1ccoc1 | 32
CCOC(=O)COc1ccc(S(=O)(=O)Nc2ccc3c(c2)OCCO3)cc1 | 460*
CCCCCCCCC(=O)NNC(=O)c1c(O)c2ccccc2n(CCC)c1=O | 0
COc1cc(C(=O)N[C@H](C(=O)NC(C)C23CC4CC(CC(C4)C2)C3)C(C)C)cc(OC)c1OC (some centres undefined) | -3
CN(Cc1nc(-c2ccncc2)no1)S(=O)(=O)c1ccccc1 | 24
CC(C)c1cc(NC(=O)CCl)on1 | 127
CC(Cc1ccccc1)C(=O)N(C)Cc1cccnc1 (centres undefined) | 5
CS(=O)(=O)N(CC(=O)NCc1ccccn1)c1ccc2c(c1)OCCO2 | 37
CC(C)(C)C(=O)Nc1cc(C(F)(F)F)ccc1N1CCOCC1 | -14
COc1ccc(C2C3=C(CC(C)(C)CC3=O)OC(N)=C2[N+](=O)[O-])cc1 (centres undefined) | 7
CCOC(=O)c1cc2sccc2n1CC(=O)C(C)(C)C | 213*
N#CC1=C(N)C(C#N)(C#N)[C@H](c2ccoc2)[C@H]2CN(Cc3ccccc3)CC=C12 | 212*
COc1cc(/C=N/NC(=O)c2ccncc2)ccc1OCc1cnc(Cl)s1 | 240*
Cc1ccc(-c2nn(-c3cc(Cl)ccc3[N+](=O)[O-])c(=O)c3ccccc23)cc1 | 2
CS(=O)(=O)N(CC(=O)NCCSCc1ccccc1)c1ccc2c(c1)OCO2 | 204*
CC(C)Sc1nc2ccccc2[nH]1 | -78
COc1cccc(/C=C/C(=O)OCC(=O)Nc2ccc(N3CCOCC3)cc2)c1OC | 0
CCOC(=O)N1CCC(NC(=O)c2cc(S(=O)(=O)N3CCCCC3)ccc2F)CC1 | -3
C/C(CS(=O)(=O)c1ccccc1)=N\O | 229*
CCOc1ccc(C(=O)N(Cc2ccc(OC)cc2)Cc2cc3cc(OC)ccc3[nH]c2=O)cc1 | -9
SMILES | Insulin prom act
Cc1nc(N2CCN(S(=O)(=O)c3ccccc3)CC2)c2c3c(sc2n1)CC(C)CC3 (centres undefined) | 0
COc1ccccc1Nc1cc(C(=O)N2CCc3ccccc3C2)c2ccccc2n1 | 8
Cc1ccc(CNC(=O)N[C@@H](Cc2ccccc2)C(=O)O)cc1 | 7
COc1cc2c(cc1NC(=O)Nc1ccccc1)oc1ccccc12 | -7
CCc1cc2cc(C)cc(C)c2nc1SCC(=O)Nc1cc(C)on1 | 118
CN1CCN(C(=O)CN(Cc2ccc(Cl)cc2)S(C)(=O)=O)CC1 | 579*
CCC1=Nc2cc(C(=O)NCCCOC(C)C)ccc2Sc2ccccc21 | 110*
COc1cc2c3nnc(-c4ccccc4)c-3cn(Cc3ccc(F)cc3)c2cc1OC | 6
Cc1cccc(N=C2NC(=O)/C(=C/c3cccs3)S2)c1 | 0
Cc1ccc(N2C(=O)c3ccc(N)cc3C2=O)cc1C | 0
CN(C)S(=O)(=O)c1ccc(NC(=O)COC(=O)C2COc3ccccc3O2)cc1 (centres undefined) | -5
CCOC(=O)c1c(NC(=O)CSc2nnc(CNC(=O)c3ccco3)n2C)sc2c1CCC2 | 0
COc1ccc(CN2CC(C(=O)NCCC3=CCCCC3)CC2=O)cc1 (centres undefined) | 3
O=C(COC(=O)CCOc1ccccc1)Nc1ncc(Cl)cc1Cl | 0
O=C(NCCCn1ccnc1)C(=O)NCc1ccccc1 | -3
O=C(NN=C1C2CC3CC(C2)CC1C3)c1cccc(S(=O)(=O)N2CCOCC2)c1 | -4
O=C(COc1ccccc1)N/N=C/c1ccc(O[C@@H]2O[C@H](CO)[C@@H](O)[C@H](O)[C@H]2O)cc1 | 4
CCNC(=O)N1CCOCC1 | -86
Cc1ccc(-c2n[nH]c(=S)n2/N=C/c2c(C)nn(-c3ccccc3)c2C)cc1 | -7
Cc1cc(/C=C(\C#N)C(=O)NCc2ccco2)c(C)n1-c1ccc(C(=O)O)cc1 | 4
O=C(Nc1ccc(S(=O)(=O)N2CCCCC2)cc1)c1ccc(CN2CCc3ccccc3C2)cc1 | 3
O=S(=O)(NC(=S)NC1CCCCC1)c1ccc(Br)cc1 | -10
CN(C)S(=O)(=O)c1cccc(NC(=S)N(CCC#N)Cc2cccnc2)c1 | 453*
Nn1cnnc1SCC(=O)Nc1ccc2c(c1)OCO2 | 9
CCOc1ccccc1-n1c(SCC(N)=O)nc2ccccc2c1=O | 3
SMILES | Insulin prom act
COc1ccc(/C(N)=N/OC(=O)Cc2ccc(OC)c(OC)c2)cc1 | 210*
COc1ccc2[nH]c(=O)c(CN(Cc3nnnn3Cc3ccc(F)cc3)CC3CCCO3)cc2c1 (centres undefined) | 118
COc1ccc(CCNC(=O)Cn2c(=O)n(-c3ccc(F)cc3)c(=O)c3sccc32)cc1OC | 7
Cc1ccc(C)c2[nH]c(=O)c(C(c3nnnn3C(C)(C)C)N3CC=C(c4ccc(F)cc4)CC3)cc12 (centres undefined) | 4
Fc1ccc(Cc2nnc(-c3cccs3)o2)cc1 | -62
COc1ccc(NC(=O)N2CCC(c3nc4ccccc4[nH]3)CC2)cc1 | -2
O=C(CCn1c(=O)c2sccc2n(CC(=O)OCc2ccccc2)c1=O)NCc1ccccc1 | 0
Cc1cc(Cl)ccc1OCC(=O)N1CCCCC1 | -7
CCc1ccc(-c2cn(C3CCCCC3)c(=S)[nH]2)cc1 | 0
O=C1S/C(=C\c2ccc(N3CCOCC3)o2)C(=O)N1Cc1c(F)cccc1Cl | 0
COc1ccc(C)cc1N(CC(=O)N/N=C/c1ccc2c(c1)OCO2)S(C)(=O)=O | 7
CCn1c(COc2ccc(=O)n(-c3ccccc3)n2)nnc1SC | 118
COc1cc(CNCc2cccs2)ccc1OCC(N)=O | 2
CN(C1CCCC1)C1CCN(C(=S)Nc2cc(F)cc(F)c2)CC1 | -7
O=C(Cc1ncc(C(F)(F)F)cc1Cl)NCCc1ccccc1 | 9
COC(=O)C1CCN(S(=O)(=O)c2ccc(OC)cc2)CC1 | -3
CCOc1ncccc1C(=O)N1CCN(Cc2ccc3c(c2)OCO3)CC1 | 7
O=C(COc1ccc(S(=O)(=O)NC2CCCCC2)cc1Cl)NCc1ccc2c(c1)OCO2 | 100*
CCN1/C(=C/c2ccc3cccc(C)c3[n+]2CC)Sc2ccccc21 | 233*
O=C(NCC1CCCO1)NC1CCCCC1 (centres undefined) | -7
CC(C)(C)c1ccc(C(=O)N2CCCCCC2=O)cc1 | 585*
N#CC1=C(N)C(C#N)(C#N)C(c2ccncc2)C2CN(C(=O)OCc3ccccc3)CC=C12 (centres undefined) | -5
CCn1cc(-c2cc(C(=O)O)c3ccccc3n2)cn1 | 0
CC(C)Cn1c(N)c(C(=O)CSc2ccc3c(c2)OCCO3)c(=O)n(C)c1=O | 168*
O=C(Nc1ccc(S(=O)(=O)N2CCCCC2)cc1)c1ccncc1 | 8
